Bioassay records from PubChem BioAssay.
Xi reactivation: reactivates the inactive X chromosome in mouse fibroblasts; XiGFP mouse fibroblasts, % GFP-positive cells imaging, 3 d; cells co-treated with 5-aza-dC sensitizer; scaled so ellipticine positive control = 100%; activation, % at 7.58 µM; 360,000 tested, 0.055% active; AID 743238;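 active = mean normalized replicate activation at least 10% and every replicate at or above 10%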
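Material: XiGFP fibroblasts, SV40-immortalized. Buffer or medium: DMEM plus 5-aza-dC sensitizer. Compound: single concentration per compound, delivered by pin transfer. Times: 3 days compound exposure. Controls: ellipticine 6 µM.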
Myeloid diff 2: compounds promoting myeloid differentiation; ER-HoxA9 myeloid progenitors, lysozyme-GFP differentiation, flow cytometry; calls only at 10 µM; 360,000 tested, 1% active;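 active = normalized GFP-positive differentiation at or above the plate's own cutoff, the solvent-only control mean plus 3 SD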;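 note: cells exposed to compound for four days before flow analysis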
ABCB6 inh 2: human ABCB6 transporter inhibition | Q9NP58 | fluorescence ratio to DMSO, % at 10 µM | AID 602162 | 360,000 tested, 0.19% active | K562-ABCB6 porphyrin accumulation, flow cytometry, 1 h; stronger effect = lower value;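 active = fluorescence ratio to DMSO below 75%, the collection mean minus 3 SD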;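 note: signal is porphyrin accumulated inside mitochondria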
Myeloid diff CP1: compounds promoting myeloid differentiation | shares compounds with Myeloid diff 2 | ER-HoxA9 myeloid progenitors, GFP/Mac1 double-positive flow | calls only | 2,300 tested, 2% active | AID 651706;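 active = share of green or green-and-red cells above 9 and 9% in run 1 or 4 and 3% in run 2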
GFP autofluor: compound fluorescence in myeloid differentiation counter-screen. shares compounds with Myeloid diff 2. ER-HoxA9 myeloid progenitors, no estrogen, GFP autofluorescence flow cytometry; vehicle wells 0%, positive control 100%. fluorescence response, % (no concentration beside the values). 2,300 tested, 7.4% active;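 active = over 5% cells positive for green fluorescent reporter, or over 2% positive for both it and APC stain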
Of the large screens only hits and unclear results are named; the others gave an inactive call (follow-up assays come after a bar, where shown). Many of the other results were omitted from the sample, so hits are more common in it than they were.

CC(C)Oc1ccc(S(=O)(=O)N2CCOCC2)cc1NC(=O)C1CCC1	none
CC1CCCN(CCCNC(=O)c2ccc3c(c2)N(Cc2cccc(Cl)c2)C(=O)c2ccccc2S3=O)C1 (stereo not given)	none | Myeloid diff CP1 inactive | GFP autofluor inactive
CCCCN1C(=O)C2(NNc3ccccc3O2)c2ccccc21 (stereo not given)	none (no result: Xi reactivation)
CCCNC(=O)N1[C@H](CO)[C@H](c2ccc(-c3ccccc3F)cc2)[C@@H]1C#N	none (no result: Myeloid diff 2, ABCB6 inh 2)
Fc1ccc(-c2c[nH]c(=S)n2Cc2ccccc2)cc1	none
CNCC[C@H](Oc1cccc2ccccc12)c1cccs1	none | Myeloid diff CP1 inactive | GFP autofluor inactive
CCN1C(=O)/C(=C/c2cn(C)nc2C)SC1=S	none (no result: Xi reactivation)
COc1ccc(-c2c(C(=O)c3ccccc3)[nH]c(N)c2C(N)=O)cc1OC	none
Cc1ccc(-c2cn3cccc(C)c3n2)cc1	none
C[C@@H]1CN([C@H](C)CO)S(=O)(=O)c2ccc(C3=CCCC3)cc2O[C@H]1CN(C)Cc1ccccn1	none (no result: Myeloid diff 2, ABCB6 inh 2)
C=CC[n+]1cccc(-c2cc3ccc(C)cc3[nH]2)c1	none | Myeloid diff CP1 inactive | GFP autofluor inactive
O=C1COc2ccc(-c3csc(=Nc4ccc(OC(F)F)cc4)n3CC3CCCO3)cc2N1 (stereo not given)	none (no result: Xi reactivation)
CC(CCc1ccccc1)NC(=O)c1ccccc1Cl (stereo not given)	none
COc1ccc(CCn2c(C)cc(C(=O)COC(=O)c3ccc(NC(=O)CC#N)cc3)c2C)cc1	none (no result: Xi reactivation)
CCCSc1nc(C)c2cc(C)cc(C)c2n1	Myeloid diff 2 active (no result: Xi reactivation) | Myeloid diff CP1 inactive | GFP autofluor inactive
C[C@@H]1CCCCO[C@H](CN(C)C(=O)Nc2ccc(F)cc2)[C@@H](C)CN([C@@H](C)CO)C(=O)c2cc(NS(=O)(=O)c3cn(C)cn3)ccc2O1	none (no result: Myeloid diff 2, ABCB6 inh 2)
CN(C)CC(=O)Nc1ccc2c(c1)[C@@H]1C[C@@H](CC(=O)NCc3cccc(F)c3)O[C@@H](CO)[C@@H]1O2	none (no result: Myeloid diff 2, ABCB6 inh 2)
COc1ccc(-n2c(C)cc(/C=C3\SC(=S)N(Cc4ccco4)C3=O)c2C)cc1	Myeloid diff 2 active | Myeloid diff CP1 active | GFP autofluor inactive
C[C@@H]1CCCCO[C@H](CN(C)S(C)(=O)=O)[C@@H](C)CN([C@H](C)CO)C(=O)c2cc(NC(=O)CCCN(C)C)ccc2O1	none (no result: Myeloid diff 2, ABCB6 inh 2)
C[C@H]1CN([C@@H](C)CO)C(=O)Cc2cc(NC(=O)Nc3ccc(F)cc3)ccc2O[C@@H]1CN(C)C(=O)Nc1cccc2ccccc12	none (no result: Myeloid diff 2, ABCB6 inh 2)
O=c1[nH]cc(-c2ccc(Br)cc2)n1Cc1ccccc1	none | Myeloid diff CP1 inactive | GFP autofluor inactive
COc1ccc(CN2CC[C@H]3C=CC[C@@H](C(=O)Nc4ccc(Cl)c(C(F)(F)F)c4)[C@H]3C2=O)cc1OC	none | Myeloid diff CP1 inactive | GFP autofluor inactive
C[C@@H]1CN([C@@H](C)CO)C(=O)c2cc(-c3cccc(F)c3)cnc2O[C@@H]1CN(C)Cc1ccccn1	none (no result: Myeloid diff 2, ABCB6 inh 2)
CC(/C=N/NC(=O)CSc1nc(C)cc(C)n1)=C\c1ccccc1	none
CCOc1cc(/C=N\Nc2ccc([N+](=O)[O-])cc2)ccc1OCC(=O)Nc1ccc(C)c(C)c1	none (no result: Xi reactivation, Myeloid diff 2)
C[C@@H]1CN([C@@H](C)CO)C(=O)Cc2cc(NC(=O)Cc3ccccc3)ccc2O[C@H]1CN(C)S(=O)(=O)c1ccccc1	none (no result: Myeloid diff 2, ABCB6 inh 2)
CN1C(=O)c2cc(NC(=O)c3cccc(C(F)(F)F)c3)ccc2OC[C@@H]2O[C@H](CC(=O)O)CC[C@@H]21	none (no result: Myeloid diff 2, ABCB6 inh 2)
COc1ccc(C(=O)NC(=S)Nc2ccc(N3CCCC3)cc2)cc1	none
O=C(CC1CC1)N1CC[C@@H]2[C@H]1c1cc(-c3cccc(F)c3)ccc1N[C@@H]2CO	none (no result: Myeloid diff 2, ABCB6 inh 2)
C[C@@H]1CN([C@@H](C)CO)C(=O)c2cc(NC(=O)CCCN(C)C)ccc2O[C@@H](C)CCCCO[C@@H]1CN(C)C	none (no result: Myeloid diff 2, ABCB6 inh 2)
Cc1[nH]c2ccccc2c1C(=O)/C=C\c1ccccc1Cl	Myeloid diff 2 active | Myeloid diff CP1 inactive | GFP autofluor inactive
Cc1ccc2c(nc3s/c(=C\c4ccc(-c5ccccc5C(=O)O)o4)c(=O)n32)c1C	none | Myeloid diff CP1 inactive | GFP autofluor 12.7
COc1ccc(C)cc1S(=O)(=O)N(C)CC(=O)NCc1ccco1	none (no result: Xi reactivation)
